The list is not random: actives were taken first. Their share in the collection is about 2.7%.
E-sel inducer: E-selectin induction on HUVECs | 260,000 tested, 0.37% active | P16581 | activation, % at 7.58 µM | HUVEC E-selectin immunofluorescence imaging; normalized: neutral wells 0, TNF-alpha wells 100;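 active = mean E-selectin-positive cell signal at least 10% of the positive control, reached in at least 60% of replicates, without over 20% cell loss; inconclusive = no rule given, readout overlaps actives, possibly toxicity-flagged; inactive = the rest, including those meeting only one limit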
Target sequence (P16581 whole entry, looked up): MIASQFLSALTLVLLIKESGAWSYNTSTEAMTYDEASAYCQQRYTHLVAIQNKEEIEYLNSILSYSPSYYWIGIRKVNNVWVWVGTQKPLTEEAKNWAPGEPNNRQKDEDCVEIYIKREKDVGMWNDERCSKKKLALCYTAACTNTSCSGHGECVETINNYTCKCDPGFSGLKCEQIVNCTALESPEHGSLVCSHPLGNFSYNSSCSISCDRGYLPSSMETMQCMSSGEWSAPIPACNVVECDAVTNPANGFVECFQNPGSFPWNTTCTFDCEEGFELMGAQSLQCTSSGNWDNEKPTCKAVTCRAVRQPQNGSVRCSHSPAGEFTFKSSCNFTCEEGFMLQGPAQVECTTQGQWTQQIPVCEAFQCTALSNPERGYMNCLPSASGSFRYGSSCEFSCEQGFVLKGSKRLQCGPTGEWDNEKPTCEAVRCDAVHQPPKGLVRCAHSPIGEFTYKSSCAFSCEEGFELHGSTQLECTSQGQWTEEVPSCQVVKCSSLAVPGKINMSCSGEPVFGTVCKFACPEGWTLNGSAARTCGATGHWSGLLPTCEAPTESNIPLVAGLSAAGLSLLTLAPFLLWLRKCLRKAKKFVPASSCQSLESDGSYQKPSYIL
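Read-out: % PE-positive cells | Test system: HUVEC | Doses: One compound dose added by pin transfer | Buffer or medium: EGM-2 over gelatin coat | Signal: Immunofluorescence imaging | Benchmarks: TNF-alpha, DMSO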
FGF22 binding: shifts melting point of recombinant human FGF22; 340,000 tested, 1.5% active; recombinant FGF22 thermal shift, SYPRO orange fluorescence; percent of sucrose octasulfate shift, DMSO zero; activity (Tm shift, normalised), % at 9.99 µM; AID 651658;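 active = mean Tm shift, scaled 0 neutral to 100 positive control, at about 1.3% or above, every replicate too, limit read from the data; inconclusive = no clear call, values can overlap the other calls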
S100A4 MyoIIA: blocks human S100A4 binding to myosin IIA peptide. 360,000 tested, 0.14% active. S100A4/TAMRA-MyoIIA peptide fluorescence polarization. inhibition, % at 10.7 µM;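 active = mean inhibition of at least 70% across replicates, with every replicate also reaching that level; inconclusive = mean inhibition reaches 70% but some replicates fall short; inactive = mean inhibition below 70%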
Target sequence (P26447 whole entry, looked up): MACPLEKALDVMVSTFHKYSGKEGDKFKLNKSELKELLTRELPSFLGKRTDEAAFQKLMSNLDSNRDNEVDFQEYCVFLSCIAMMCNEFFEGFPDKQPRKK
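System – human S100A4 monomer protein, biochemical binding assay · Buffer or medium – Calcium-containing HEPES buffer, pH 7.2 · Timing – 5 min between mix addition and reading · Also added – TAMRA-labelled myosin IIA heavy-chain peptide probe, 5 nM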
F508del corr: CFTR F508del correction in bronchial cells; 350,000 tested, 0.36% active; activity (quench increase), % at 7.58 µM; CFBE cells, YFP halide quenching; stimulated with forskolin plus potentiator P3; % fluorescence drop versus neutral controls;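 active = mean added fluorescence quench of at least 8% versus neutral control, with both replicates also reaching 8%; inconclusive = only one of the mean or replicate conditions met; inactive = mean below 8% and not both replicates reaching 8%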;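 note: cells transiently co-express mutant CFTR-F508del with the halide-sensitive YFP; corrector assay measuring rescue of mutant channel to the surface after 24 h compound exposure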
Env fusion inh: HIV envelope-mediated fusion inhibition; 360,000 tested, 1.1% active; HeLa-JRFL Env/CEM21 cell fusion, luciferase; inhibition, % at 12.3 µM; AID 651610;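 active = mean replicate inhibition score of at least 50 and every replicate individually at or above 50; inconclusive = only one of the two criteria met; inactive = mean below 50 and not all replicates reaching 50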;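 note: 0% = plate neutral controls and 100% = maraviroc near 300 nM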
* = called active by the depositor; ? = inconclusive; . = no result given; [ ] = another dose, or the depositor's remark.

SMILES	E-sel inducer	FGF22 binding	S100A4 MyoIIA	F508del corr	Env fusion inh
COc1ccc(-c2nc3cc(NC(=O)Cc4ccc(OC)c(OC)c4)ccc3o2)cc1	-2.0	.	.	.	63.4*
O=c1c2ccccc2c(/C=N/c2n[nH]c(CCCO)n2)c(O)n1-c1ccccc1Cl	3.4	43.0*	-1.9	-3.5	-10.8
COc1ccc(S(=O)(=O)N(C)C[C@@H]2OCCCC[C@@H](C)Oc3ccc(NS(=O)(=O)c4ccc(C)cc4)cc3C(=O)N([C@@H](C)CO)C[C@@H]2C)cc1	-0.1	0.4	-25.0	6.5	-51.4[16.7 µM]
N/C(Cc1nc(-c2ccc(Br)cc2)cs1)=N\O	8.4	43.4*	-4.1	-2.1	-18.3
O=C(c1ccccc1)N1CC(=O)N2[C@H](CO)[C@@H](c3ccc(C#CC4CC4)cc3)[C@@H]2C1	0.1	0.3	8.7	-0.8	.
CN1C[C@H]2[C@@H](c3ccccc31)[C@@H](CO)N2C(=O)C1CC1	0.0	0.0	-4.4	-0.6	.
COc1ccc(NC(=O)Nc2ccc3c(c2)C(=O)N([C@@H](C)CO)C[C@@H](C)[C@@H](CN(C)Cc2ccc(C(F)(F)F)cc2)OCCCC[C@H](C)O3)cc1	0.0	-1.0	6.5	-0.4	9.5[16.7 µM]
Cc1cc(C)cc(NC(=O)Nc2ccc(-n3ccc(C(F)(F)F)n3)cc2)c1	46.2*	0.1	-2.5	-2.4	-30.7
C/C(CC(=O)Nc1ccc2c(c1)OCCO2)=N\NC(=O)COc1ccc(C)cc1	.	41.0	-18.7	0.0	-16.8
CCN(CC)S(=O)(=O)c1cc([N+](=O)[O-])ccc1NNC(=O)Nc1ccc(Cl)c(Cl)c1	.	.	.	.	97.0*
Cc1nn(-c2nc3ccccc3[nH]2)c(N)c1-c1ccc(Cl)cc1	.	0.4	0.9	-1.3	.
CC(C)c1ccc2c(c1)[C@H]1OCC[C@H]1[C@@H](c1cccs1)N2	.	.	.	.	58.8*
Cc1nnc(SCC(=O)N2CCN(C(=O)c3ccco3)CC2)n1C	1.6	-0.2	-0.6	0.5	.
COc1cc2c(cc1OC)C(c1ccc(-c3cc(Cl)ccc3Cl)o1)=NCC2	.	.	18.2	.	.
Cc1cc(/C=C2/NC(=O)NC2=O)c(C)n1-c1ccc(N2CCOCC2)cc1	.	43.1*	4.0	-3.9	24.6
C[C@@H]1CN([C@@H](C)CO)C(=O)c2cccc(NS(=O)(=O)c3cn(C)cn3)c2O[C@H]1CN(C)Cc1ccncc1	53.4*	0.0	-3.1	2.2	.
CN1CCCN(Cc2nc(-c3cccc(C(F)(F)F)c3)no2)CC1	-0.1	43.3*	-6.3	0.5	-8.9
O=C(Cc1c[nH]c2ccccc12)NCc1ccco1	.	43.5*	1.9	-2.1	-8.6
COc1ccccc1/C=N/NC(=O)CCn1cnc2ccccc21	.	43.8*	0.6	-2.2	10.0
COc1cc(/C=C/C(=O)OCC(=O)NCCCc2ccccc2)cc(OC)c1OC	0.2	-0.3	-6.4	1.8	-3.7
Cc1ccc(CSCC(=O)Nc2ccccc2F)cc1	0.0	43.5*	4.6	-2.8	4.8
O=C(N/N=C/c1ccccc1OC(F)F)c1cc(-c2ccncc2)nc2ccccc12	.	-0.2	1.7	9.5*	-51.9
CCCN(C)C[C@@H]1Oc2cc(C#Cc3cccnc3)ccc2S(=O)(=O)N([C@@H](C)CO)C[C@H]1C	0.0	-0.8	-2.6	2.2	20.2[16.7 µM]
COc1ccc2cc(-c3[nH]ncc3CN3CCCN(c4ccccc4)CC3)ccc2c1	.	43.8*	-2.2	-1.0	6.2
CCc1ccc(NC(=O)C2=CC(c3ccc(OC)c(OC)c3)=NS(=O)(=O)N2C)cc1	.	0.1	-1.1	2.1	56.0*
SMILES	E-sel inducer	FGF22 binding	S100A4 MyoIIA	F508del corr	Env fusion inh
O=C(NNS(=O)(=O)c1ccc(F)cc1F)C1Cc2c(ccc3ccccc23)O1 (stereo not given)	.	.	.	.	96.9*
Cc1noc(C)c1NC(=O)N(C)C[C@H]1OCCCC[C@H](C)Oc2ccc(NC(=O)CCC(F)(F)F)cc2C(=O)N([C@H](C)CO)C[C@@H]1C	-0.2	0.8	4.9	-1.2	-8.0[16.7 µM]
C=CCC1c2cccc(C(=O)O)c2C(=O)N1c1cccc(C)c1 (stereo not given)	.	0.1	12.6	0.1	.
CCCN(CC(=O)Nc1ccccc1OC)C(=O)c1cccc(S(=O)(=O)NCc2ccccc2)c1	0.1	0.4	-1.7	-1.0	90.1*
c1ccc(COc2ccc(-c3cc4nc(NCc5ccc6c(c5)OCO6)ccn4n3)cc2)cc1	-0.1	0.3	7.5	-2.2	34.1
O=C(O)CCCNC(=O)/C=C/c1ccco1	.	44.3*	-9.7	-0.3	18.5
COCCn1c(SCC(=O)N2CCCCC2)nc2c(c1=O)SCC2	3.8	0.0	-2.7	-5.1	3.2
NC(=O)CSc1nnc(Cn2cnc3ccccc32)o1	-1.7	.	-11.1	6.6	-16.1
COc1cc(C=O)ccc1OS(=O)(=O)c1ccc(NC(C)=O)cc1	.	1.9*	-1.2	.	9.0
CC(C)(C)N1CC(C(=O)O)CC1=O (stereo not given)	.	43.0*	-6.7	2.6	-5.1
CCOC(=O)[C@]12CCCC=C1N(CCc1ccc(OC)c(OC)c1)C(=O)[C@H](CC(=O)NCc1ccccc1)C2	0.9	-0.3	-1.4	-1.1	-22.4
COc1cccc(NC(=O)Nc2cccc(C(=O)O)c2)c1	.	0.5	-2.2	-2.5	71.2*
O=C(CCCN1C(=O)/C(=C/c2ccccc2Cl)SC1=S)NNC(=O)c1ccc(Cl)cc1Cl	2.1	0.3	7.8	-0.1	56.6*
CCCCOc1ccc(CSCCN=C(N)N)cc1	1.2	43.1*	-2.5	4.7	9.4
C/C=C/c1ccc([C@H]2[C@@H](CO)N(CCC)[C@@H]2CNC(=O)NC2CCCC2)cc1	0.1	.	2.2	4.1	.
C[C@H](CO)N1C[C@H](C)[C@H](CN(C)Cc2ccccc2)Oc2ccc(NC(=O)Nc3cccc4ccccc34)cc2CC1=O	0.8	-0.8	8.1	-0.4	60.2*[16.7 µM]
Cc1nc(C)c(C(=O)OCC(=O)NCCc2ccc(S(N)(=O)=O)cc2)s1	.	0.0	-3.7	3.5	8.9

Assay outcomes (PubChem)
